# Laboratory results reported in ChEMBL document CHEMBL5724801, “EUbOPEN Chemogenomics Library - Multiplex” (2024).
# “And” between values parts separate entries of the source, which are not always exact repeats. Identical values can stand only once.
# System: Fibroblast
# Experiment: Multiplex assay against human fibroblast
# Type: toxicity, cell-based
# Method in brief: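 Phenotypes for tubulin, mitochondrial mass and membrane permeability are expressed as per cents of healthy-nucleus cells. Cells were stained live at seeding with Hoechst33342, BioTracker Green Microtubule Cytoskeleton Dye, MitoTracker Red and Annexin V Alexa Fluor 680, then imaged after compound addition on a CQ1 microscope at 37°C and 5% CO2. Machine-learning gating in CellPathfinder separated Hoechst high-intensity objects from normal cells, divided normal cells by nuclear state (healthy, pyknosed, fragmented) and divided pyknosed cells into mitotic or apoptotic.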
# [1] = 12 h, 1 µM, compound concentration 1 uM
# [2] = 12 h, 10 µM, compound concentration 10 uM
# [3] = 24 h, 1 µM, compound concentration 1 uM
# [4] = 24 h, 10 µM, compound concentration 10 uM
# [5] = 48 h, 1 µM, compound concentration 1 uM
# [6] = 48 h, 10 µM, compound concentration 10 uM
structure (smiles),measurement,setting,value
CN(C)c1ccnc2sc3c(=O)n(N4CCCCCC4)cnc3c12,Population Apoptotic (%),[1],42% and 30%
same,Population Fragmented Nuclei (%),[1],17% and 28%
same,Population Healthy Nuclei (%),[1],64% and 51%
same,Population Hoechst High Intensity Objects (%),[1],3% and 6%
same,Population Membrane Permeable-Phenotype (%),[1],1% and 10%
same,Population Mitochondria Different-Phenotype (%),[1],3%
same,Population Mitotic Cells (%),[1],57% and 70%
same,Population Normal (%),[1],96% and 93%
same,Population Pyknosed Nuclei (%),[1],18% and 19%
same,Population Tubulin-Different-Phenotype (%),[1],29% and 44%
same,Total Cell Count,[1],144 and 162
same,Population Apoptotic (%),[2],44% and 49%
same,Population Fragmented Nuclei (%),[2],14% and 31%
same,Population Healthy Nuclei (%),[2],58% and 30%
same,Population Hoechst High Intensity Objects (%),[2],5% and 7%
same,Population Mitochondria Different-Phenotype (%),[2],14%
same,Population Mitotic Cells (%),[2],55% and 50%
same,Population Normal (%),[2],94% and 92%
same,Population Pyknosed Nuclei (%),[2],27% and 38%
same,Population Tubulin-Different-Phenotype (%),[2],75%
same,Total Cell Count,[2],141 and 145
same,Population Apoptotic (%),[3],48% and 50%
same,Population Fragmented Nuclei (%),[3],11% and 24%
same,Population Healthy Nuclei (%),[3],67% and 55%
same,Population Hoechst High Intensity Objects (%),[3],3% and 2%
same,Population Membrane Permeable-Phenotype (%),[3],0% and 10%
same,Population Mitochondria Different-Phenotype (%),[3],3% and 2%
same,Population Mitotic Cells (%),[3],51% and 50%
same,Population Normal (%),[3],96% and 97%
same,Population Pyknosed Nuclei (%),[3],21% and 19%
same,Population Tubulin-Different-Phenotype (%),[3],27% and 49%
same,Total Cell Count,[3],143 and 146
same,Population Apoptotic (%),[4],57% and 30%
same,Population Fragmented Nuclei (%),[4],13% and 35%
same,Population Healthy Nuclei (%),[4],58% and 41%
same,Population Hoechst High Intensity Objects (%),[4],5% and 8%
same,Population Membrane Permeable-Phenotype (%),[4],0% and 22%
same,Population Mitochondria Different-Phenotype (%),[4],18% and 24%
same,Population Mitotic Cells (%),[4],42% and 69%
same,Population Normal (%),[4],94% and 91%
same,Population Pyknosed Nuclei (%),[4],28% and 22%
same,Population Tubulin-Different-Phenotype (%),[4],63% and 85%
same,Total Cell Count,[4],130 and 128
same,Population Apoptotic (%),[5],64% and 36%
same,Population Fragmented Nuclei (%),[5],19% and 36%
same,Population Healthy Nuclei (%),[5],70% and 49%
same,Population Hoechst High Intensity Objects (%),[5],2% and 3%
same,Population Membrane Permeable-Phenotype (%),[5],0% and 6%
same,Population Mitochondria Different-Phenotype (%),[5],0% and 2%
same,Population Mitotic Cells (%),[5],35% and 63%
same,Population Normal (%),[5],97% and 96%
same,Population Pyknosed Nuclei (%),[5],10% and 14%
same,Population Tubulin-Different-Phenotype (%),[5],30% and 41%
same,Total Cell Count,[5],143 and 157
same,Population Apoptotic (%),[6],73% and 50%
same,Population Fragmented Nuclei (%),[6],22% and 47%
same,Population Healthy Nuclei (%),[6],47% and 42%
same,Population Hoechst High Intensity Objects (%),[6],8% and 6%
same,Population Membrane Permeable-Phenotype (%),[6],0% and 19%
same,Population Mitochondria Different-Phenotype (%),[6],25% and 13%
same,Population Mitotic Cells (%),[6],26% and 50%
same,Population Normal (%),[6],91% and 93%
same,Population Tubulin-Different-Phenotype (%),[6],76% and 86%
same,Total Cell Count,[6],138 and 131
CC(C)(C)c1ccc(CSc2cnn(C(C)(C)C)c(=O)c2Cl)cc1 [PYRIDABEN],Population Apoptotic (%),[1],46% and 44%
same,Population Fragmented Nuclei (%),[1],15% and 27%
same,Population Healthy Nuclei (%),[1],66% and 47%
same,Population Hoechst High Intensity Objects (%),[1],1% and 4%
same,Population Membrane Permeable-Phenotype (%),[1],3% and 12%
same,Population Mitochondria Different-Phenotype (%),[1],1% and 7%
same,Population Mitotic Cells (%),[1],53% and 55%
same,Population Normal (%),[1],98% and 95%
same,Population Pyknosed Nuclei (%),[1],17% and 25%
same,Population Tubulin-Different-Phenotype (%),[1],28% and 57%
same,Total Cell Count,[1],148 and 142
same,Population Apoptotic (%),[2],25% and 47%
same,Population Fragmented Nuclei (%),[2],11% and 25%
same,Population Healthy Nuclei (%),[2],68% and 49%
same,Population Hoechst High Intensity Objects (%),[2],4% and 1%
same,Population Membrane Permeable-Phenotype (%),[2],2% and 12%
same,Population Mitochondria Different-Phenotype (%),[2],5% and 4%
same,Population Mitotic Cells (%),[2],74% and 52%
same,Population Normal (%),[2],95% and 98%
same,Population Pyknosed Nuclei (%),[2],20% and 25%
same,Population Tubulin-Different-Phenotype (%),[2],35% and 54%
same,Total Cell Count,[2],139 and 136
same,Population Apoptotic (%),[3],35% and 36%
same,Population Fragmented Nuclei (%),[3],17% and 30%
same,Population Healthy Nuclei (%),[3],71% and 48%
same,Population Hoechst High Intensity Objects (%),[3],0% and 4%
same,Population Membrane Permeable-Phenotype (%),[3],0% and 7%
same,Population Mitochondria Different-Phenotype (%),[3],2% and 8%
same,Population Mitotic Cells (%),[3],64% and 63%
same,Population Normal (%),[3],99% and 95%
same,Population Pyknosed Nuclei (%),[3],11% and 21%
same,Population Tubulin-Different-Phenotype (%),[3],20% and 50%
same,Total Cell Count,[3],148
same,Population Apoptotic (%),[4],56% and 54%
same,Population Fragmented Nuclei (%),[4],13% and 28%
same,Population Healthy Nuclei (%),[4],62% and 48%
same,Population Hoechst High Intensity Objects (%),[4],2% and 0%
same,Population Membrane Permeable-Phenotype (%),[4],1% and 9%
same,Population Mitochondria Different-Phenotype (%),[4],7% and 9%
same,Population Mitotic Cells (%),[4],43% and 45%
same,Population Normal (%),[4],97% and 99%
same,Population Pyknosed Nuclei (%),[4],23% and 22%
same,Population Tubulin-Different-Phenotype (%),[4],40% and 53%
same,Total Cell Count,[4],139 and 136
same,Population Apoptotic (%),[5],50% and 45%
same,Population Fragmented Nuclei (%),[5],27% and 43%
same,Population Healthy Nuclei (%),[5],62% and 41%
same,Population Hoechst High Intensity Objects (%),[5],1% and 4%
same,Population Membrane Permeable-Phenotype (%),[5],0% and 6%
same,Population Mitotic Cells (%),[5],50% and 54%
same,Population Normal (%),[5],98% and 95%
same,Population Pyknosed Nuclei (%),[5],9% and 15%
same,Population Tubulin-Different-Phenotype (%),[5],28% and 63%
same,Total Cell Count,[5],164 and 153
same,Population Apoptotic (%),[6],72% and 63%
same,Population Fragmented Nuclei (%),[6],19% and 36%
same,Population Healthy Nuclei (%),[6],62% and 48%
same,Population Hoechst High Intensity Objects (%),[6],4% and 5%
same,Population Membrane Permeable-Phenotype (%),[6],0% and 8%
same,Population Mitochondria Different-Phenotype (%),[6],8% and 10%
same,Population Mitotic Cells (%),[6],28% and 36%
same,Population Normal (%),[6],95% and 94%
same,Population Pyknosed Nuclei (%),[6],18% and 15%
same,Population Tubulin-Different-Phenotype (%),[6],49% and 58%
same,Total Cell Count,[6],143 and 131
